Shown are actives, neighbours in structure and some others; about 2% of the full set was active somewhere.
CaV13 ICDI inh: Primary screen for inhibitors of IQ motif and Ca2+-dependent inactivation inhibitor domain binding in CACNA1D, Förster resonance energy transfer in living cells, …; HEK cells, CFP/YFP FRET ICDI-IQ, plate reader, 10 min; percent FRET-ratio fall versus neutral wells; inhibition, % at 12.3 µM; 340,000 compounds, 0.098% hits;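 active = mean replicate inhibition of at least 30% and at least 1% of replicates passing that level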
LGR2 antag: blocks bursicon-induced cAMP signaling via Drosophila LGR2 | HEK293 LGR2, CRE-luciferase, bursicon-stimulated, 4 h | inhibition, % at 9.99 µM | 380,000 compounds, 0.35% hits | AID 720647;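 active = drop in luminescence signal, shown as inhibition above about 50% in the replicate tests, limit read from the data, passing the limit was not always enough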;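 note: agonist challenge used bursicon conditioned medium at about half maximal strength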
XiGFP reactiv: activators of X-chromosome reactivation in mouse fibroblasts | 360,000 compounds, 0.055% hits | activation, % at 7.58 µM | XiGFP mouse fibroblasts, % GFP-positive cells imaging, 3 d; cells co-treated with 5-aza-dC sensitizer; scaled so ellipticine positive control = 100% | AID 743238;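 active = mean normalized replicate activation at least 10% and every replicate at or above 10%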
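Material: XiGFP fibroblasts, SV40-immortalized; Buffer or medium: DMEM containing 5-aza-dC; Compound dosing: single point; Times: 3 days compound exposure.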
TROY NFkB inh: blocks TROY-dependent signaling in reporter cells. Q293 LMP1-TROYcd NF-kB luciferase reporter, 4 h. inhibition, % at 10 µM. 360,000 compounds, 0.98% hits;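 active = compounds whose plate-normalised and pattern-corrected inhibition of the luciferase reporter signal at the single screening dose is 50% or more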
TWEAK Fn14 block: blocks TWEAK-Fn14 interaction in a reporter cell assay. AID 1159606. 360,000 compounds, 2% hits. inhibition, % at 10 µM. TWEAK-stimulated Fn14 reporter cells, luciferase luminescence, 8 h; in the data active = inhibition above about 50%
Numbers stand for hits; – = inactive; · = not tested or not shown; + = active, no number.

SMILES | CaV13 ICDI inh | LGR2 antag | XiGFP reactiv | TROY NFkB inh | TWEAK Fn14 block
O=C(c1ccc(S(=O)(=O)Cc2cc(F)ccc2F)c([N+](=O)[O-])c1)N1CCCC1 | – | – | – | – | –
CNC[C@H]1OCCCC[C@@H](C)Oc2ccc(N)cc2C(=O)N([C@@H](C)CO)C[C@H]1C | · | – | – | · | ·
Cc1csc(NC(=O)CSc2nnc(-c3ccco3)n2C)n1 | – | · | · | 81 | 86
CC(=O)N1C[C@@H]2C(c3ccc(Br)cc3)[C@H](C1)N2C(=O)NC(C)C (some centres not stated) | · | · | – | · | ·
COc1ccc2nc(Nc3nc(C)c(C(C)=O)s3)sc2c1 | – | · | · | – | 64
O=C(Nc1cnc2sccn2c1=O)c1ccc(Cl)cc1Cl | – | – | · | – | 56
C[C@@H]1CN([C@H](C)CO)C(=O)Cc2cc(NC(=O)Nc3ccc4c(c3)OCO4)ccc2O[C@@H]1CN(C)Cc1ccc(Oc2ccccc2)cc1 | · | – | – | · | ·
COc1ccc(CNc2nc(S(=O)(=O)c3ccccc3)c(Cl)s2)cc1OC | – | – | – | – | 70
O=C1C(Cl)=C(Nc2ccccc2)C(=O)c2ccccc21 | – | – | – | 70.0 | –
C[C@H](CO)N1C[C@H](C)[C@@H](CN(C)S(=O)(=O)c2cccs2)Oc2ccc(NC(=O)Nc3ccc(C(F)(F)F)cc3)cc2C1=O | – | – | – | – | 60.2
Cc1nc(SCC(=O)Nc2nc3ccccc3s2)c(C#N)c(C)c1C | – | 93 | – | 92 | 107
CCC1CCCCN1Cc1c(O)ccc2c(=O)c(-c3ccccc3OC)coc12 (configuration not stated) | – | – | – | – | –
C[C@H]1CN([C@@H](C)CO)C(=O)c2cccc(NC(=O)C3CCCCC3)c2O[C@H]1CN(C)Cc1ccncc1 | · | – | – | · | ·
C[C@@H]1CN([C@@H](C)CO)C(=O)Cc2cc(NC(=O)Nc3ccccc3)ccc2O[C@H]1CN(C)S(C)(=O)=O | · | – | – | · | ·
CC1CCN(C(=O)c2ccc(S(=O)(=O)Cc3cccc(F)c3)c([N+](=O)[O-])c2)CC1 | – | – | · | – | 65.7
CCOC(=O)C(NC(=O)c1ccccc1)(OCC1(CC)COC1)C(F)(F)F (configuration not stated) | 41 | · | · | – | –
COCc1cc(C)nc(SCC(=O)Oc2ccc(Cl)cc2)c1C#N | 47 | – | – | – | –
CC1(C)Oc2cc3oc(-c4cc(O)cc(O)c4)cc3cc2CC1O (configuration not stated) | · | 82.5 | · | 80.1 | 76.2
CCC(=O)Nc1ccc2c(c1)OC[C@H](C)N(Cc1ccncc1)C[C@@H](C)[C@@H](OC)CN(C)C2=O | · | – | – | · | ·
CN(C)S(=O)(=O)Oc1ccc(C(=O)Nc2cccc(C(F)(F)F)c2)cc1 | – | – | – | – | 54
CC(=O)Nc1nc(-c2ccc([N+](=O)[O-])cc2)cs1 | – | · | – | – | –
N#Cc1cccc(-c2ccc([C@@H]3[C@H](CO)N4CCCCN(C(=O)Nc5cccc(F)c5)C[C@@H]34)cc2)c1 | · | 96.3 | – | · | ·
CCn1c(NC(C)=O)nc2ccccc21 | – | · | · | – | –
CN(C[C@@H]1[C@H](c2ccccc2)[C@H](CO)N1Cc1ccccn1)S(C)(=O)=O | · | – | – | · | ·
COCC(C)n1c(C)cc(C(=O)COC(=O)c2n[nH]c3ccccc23)c1C (configuration not stated) | – | · | · | 78 | 67
SMILES | CaV13 ICDI inh | LGR2 antag | XiGFP reactiv | TROY NFkB inh | TWEAK Fn14 block
O=c1oc2ccccc2cc1-c1cn2ccccc2n1 | – | 71 | – | 71 | 97
COc1cccc(/C=N/Nc2nccnc2Cl)c1O | – | 75.6 | – | – | 65.4
COc1ccc(CNC(=O)CSc2nnc3c(n2)[nH]c2ccc(OC)cc23)cc1 | – | – | – | – | –
CC=Cc1ccc2n(c1=O)C[C@H]1[C@H](CO)[C@@H](C(=O)NCCC)N(C(=O)CC3CC3)[C@@H]21 (mixture of isomers) | · | – | – | · | ·
O=C(C1=NN(c2ccccc2)C2C(=O)N(c3ccccc3)C(=O)C12)c1ccccc1 (configuration not stated) | + | · | – | – | –
O=C(Cc1ccccn1)c1ccccc1 | – | – | – | – | –
CC[n+]1c(/C=C/N(C)c2ccccc2)n(-c2ccccc2)c2ccc(-c3nc4ccccc4s3)cc21 | · | · | · | 63.8 | 106.7
O=C(Nc1cccc(F)c1)N1CCCCN2[C@H](CO)[C@@H](c3ccc(-c4ccccc4F)cc3)[C@H]2C1 | · | – | – | · | ·
CCc1ccc(/C(C)=N/NC(=O)CNC(=O)/C=C/c2ccccc2OC)cc1 | – | – | – | – | –
COc1ccc2cc3c(N)nn(C(=O)Cc4c[nH]c5ccccc45)c3nc2c1 | – | 88 | – | 67 | 95
COc1ccc(OC)c(S(=O)(=O)Nc2cccc3ccccc23)c1 | – | · | – | – | –
O=C(Nc1ccccc1F)N1C[C@H]2[C@@H](c3ccccc31)[C@@H](CO)N2C(=O)C1CCCC1 | · | – | – | · | ·
COc1ccc(-c2nc(-c3ccncc3)no2)cc1 | – | – | – | – | –
COc1ccc(S(=O)(=O)Nc2ccc3c(c2)C(=O)N(C)C[C@@H](OC)[C@H](C)CN(Cc2cc(F)ccc2F)[C@H](C)CO3)cc1 | · | – | – | · | ·
O=C(NCC[C@@H]1CC[C@H](NS(=O)(=O)Cc2ccccc2)[C@@H](CO)O1)C1CCCC1 | · | – | – | · | ·
C[C@@H](O)C#Cc1ccc2c(c1)O[C@H](CN(C)CC1CC1)[C@@H](C)CN([C@@H](C)CO)S2(=O)=O | · | – | – | · | ·
Cn1c(Sc2ccccc2Cl)c(C=O)c2ccccc21 | · | · | · | – | –
CCOC(=O)c1sc(NC(=O)CSc2n[nH]c(-c3ccccc3)n2)c(C#N)c1C | – | · | · | 65 | –
O=C(O)CSCC(=O)Nc1ccc(-c2nc3ccccc3s2)cc1 | – | – | – | – | 71
CCOc1ccccc1C(=O)N1CCN(c2cccc(Cl)c2)CC1 | – | – | · | – | –
CCC(=O)Nc1ccc2c(c1)C(=O)N(C)[C@H]1CC[C@H](CC(=O)NCCCN(C)C)O[C@@H]1CO2 | · | – | – | · | ·
CCn1c(SCC(=O)N/N=C/c2ccc(C)o2)nnc1-c1ccc(C)cc1 | – | – | – | – | 60.9
COc1cc(C(=O)N(CCc2ccccc2)C2=CC3CCC(C2)N3C)cc(OC)c1OC (configuration not stated) | – | · | · | – | –
O=C(O)c1c2c(nc3ccccc13)/C(=C/c1ccc(OC(F)F)cc1)CCC2 | – | – | – | – | –
Cc1ccc(Cl)cc1N1CCN(C(=O)CSc2nnc3n2C(C)(C)Cc2ccccc2-3)CC1 | – | · | · | 72 | 96
O=C(CCN1CCOCC1)c1ccc(N2CCCCC2)cc1 | – | – | – | – | 55
Nc1ccc2c(c1)OC1(CCCC1)O2 | – | – | – | 68 | 90
COc1ccc(-c2cc3nc(C)n(N)c(=O)c3s2)cc1 | – | 100.9 | – | 81.1 | 100.5
COC(=O)c1ccc(N/C=C\C(=O)c2ccc3c(c2)OCO3)cc1 | – | – | – | – | –

Compound activity deposited in PubChem BioAssay by several laboratories.
